# Data as given in ChEMBL document CHEMBL1641480, “Antioxidant activity of a new C-glycosylflavone from the leaves of Ficus microcarpa” (Bioorg Med Chem Lett, 2011).
# The source made the active and inactive calls. The rule behind the calls is not given here.
# Columns and labels:
# Format in all cases: functional
# [1] = Antioxidant activity assessed as copper ion radical scavenging activity at 2 uM
# How it was run: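 Cu(II)-reducing test: compound in distilled water mixed 40:160 with 0.5 mM CuCl2 plus 0.75 mM neocuproine in 10 mM phosphate buffer, pH 7.4. Absorbance read at 454 nm for 1 h. Reduced Cu(I) concentration measured at 2 μM compound.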
# [2] = Metal chelating activity of the compound at 1 to 2 uM
# How it was run: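 Chelation: compound mixed 1:1 with CuSO4, then calcein added. Fluorescence read at excitation 485 nm and emission 535 nm, compared with calcein-only control. Tested at 1 and 2 μM; mean ± S.D.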
# [3] = Antioxidant activity assessed as peroxyl radical scavenging activity at 1 to 2 uM by ORAC assay
# How it was run: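 ORAC peroxyl-radical assay at 1.0 and 2.0 μM. Fluorescein is the radical target and 20 mM AAPH the generator. Fluorescence recorded every 2 min after AAPH, relative to the initial reading. Net area under the decay curve versus blank, expressed as μM Trolox equivalents against freshly prepared Trolox standard.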
SMILES,Activity [1],Activity [2],Activity [3]
O=c1cc(-c2ccc(O)cc2)oc2cc(O)c([C@@H]3O[C@H](CO)[C@@H](O)[C@H](O)[C@H]3O)c(O)c12,inactive,inactive,–
CC[C@H](CC[C@@H](C)[C@H]1CC[C@H]2[C@@H]3CC=C4C[C@@H](O[C@@H]5O[C@H](CO)[C@@H](O)[C@H](O)[C@H]5O)CC[C@]4(C)[C@H]3CC[C@]12C)C(C)C,inactive,inactive,inactive
CC1=CC(=O)CC(C)(C)[C@H]1/C=C/[C@@H](C)O[C@@H]1O[C@H](CO[C@@H]2O[C@@H](CO)[C@H](O)[C@H]2O)[C@@H](O)[C@H](O)[C@H]1O,inactive,inactive,inactive
Oc1cc(O)c2c(c1)O[C@H](c1ccc(O)c(O)c1)[C@H](O)C2,Active,inactive,Active
Oc1cc(O)c2c(c1)O[C@H](c1ccc(O)c(O)c1)[C@@H](O)C2,Active,inactive,Active
C[C@H](O)/C=C/[C@@]1(O)C(C)(C)C[C@H](O)C[C@@]1(C)O,inactive,inactive,inactive
CC[C@H](CC[C@@H](C)[C@H]1CC[C@H]2[C@@H]3CC=C4C[C@@H](O)CC[C@]4(C)[C@H]3CC[C@]12C)C(C)C,inactive,inactive,inactive
O=c1cc(-c2ccc(O)cc2)oc2c([C@@H]3O[C@H](CO)[C@@H](O)[C@H](O)[C@H]3O[C@H]3OC[C@@](O)(CO)[C@@H]3O)c(O)cc(O)c12,inactive,inactive,–
C[C@@H]1C[C@H](O)CC(C)(C)[C@@]1(O)CC[C@H](C)O[C@H]1O[C@@H](CO)[C@H](O)[C@@H](O)[C@@H]1O,inactive,inactive,inactive
CCCCCCCCCCCCCCCCCC(=O)OC[C@H]1O[C@@H](O[C@H]2CC[C@@]3(C)C(=CC[C@H]4[C@@H]5CC[C@H]([C@H](C)CC[C@@H](CC)C(C)C)[C@@]5(C)CC[C@@H]43)C2)[C@H](O)[C@@H](O)[C@@H]1O,inactive,inactive,inactive
COc1cc(/C=C/CO)cc(OC)c1O[C@@H]1O[C@H](CO)[C@@H](O)[C@H](O)[C@H]1O,inactive,inactive,inactive
O=c1cc(-c2ccc(O)c(O)c2)oc2cc(O)c([C@@H]3O[C@H](CO)[C@@H](O)[C@H](O)[C@H]3O)c(O)c12,Active,inactive,Active
O=c1cc(-c2ccc(O[C@@H]3O[C@H](CO)[C@@H](O)[C@H](O)[C@H]3O)cc2)oc2cc(O)c([C@@H]3O[C@H](CO)[C@@H](O)[C@H](O)[C@H]3O)c(O)c12,inactive,inactive,–
C[C@H](/C=C/[C@]1(O)C(C)(C)C[C@@H](O)C[C@]1(C)O)O[C@H]1O[C@@H](CO)[C@H](O)[C@@H](O)[C@@H]1O,inactive,inactive,inactive
